The target in one data set is Cytochrome P450 3A5 (Homo sapiens, UniProt P20815). In words: Inhibition of CYP3A5 (unknown origin). In kind it is ADME.
Data set [1] concerns the target Dual specificity mitogen-activated protein kinase kinase 1 (Homo sapiens) (UniProt Q02750). In words: Inhibition of human MEK1 in human MIA PaCa-2 cells assessed as decrease of p42/44 MAPK phosphorylation in presence of U0126 at 10 uM measured after 5 hrs by Westren blot assay. Type of data set: cell-based. The essentials:
(§1)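 CD18 or MiaPaCa2 cells pretreated with U0126 (1 or 5 μM) for 1 h, then MEK4 inhibitor (10 μM) added for 5 h. Phospho- and total p42/44 MAPK detected by Western blot with HSP90 as loading control. Blots representative of at least three biological replicates.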

For data set [2], the target named is Dual specificity mitogen-activated protein kinase kinase 2 (Homo sapiens) (UniProt P36507). The data set is described as follows: Inhibition of human MEK2 in human HEK293T cells assessed as reversal of anisomycin-induced decrease of p42/44 MAPK phosphorylation at 100 uM measured after 5 hrs by Western blot assay. In kind it is cell-based. The essentials:
(§2)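 HEK293T cells pretreated with anisomycin (3 μg/mL) for 45 min, then given inhibitor (100 μM) for 5 h. Phospho- and total p42/44 MAPK and p38 MAPK, plus MEK7, detected by Western blot with HSP90 as loading control. Blots representative of at least three biological replicates.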
A general note: A western blot detects proteins with antibodies after separation by electrophoresis.

The next data set relates to HPAF-II. The data set is described as follows: Antiproliferative activity against human HPAF-II cells assessed as inhibition of cell proliferation in presence of […] at 10 uM measured after 72 hrs. Type of data set: functional, cell-based. The method in brief: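 CD18 or MiaPaCa2 cells (~30,000) treated for 72 h with DMSO, U0126 (1 or 5 μM), MEK4 inhibitor (10 μM), or the combination. Cells trypsinized and counted, with counts normalized to DMSO; two-way ANOVA. Interaction expressed as CDI = AB/(A × B) from the normalized ratios, mean ± SEM of three biological replicates.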

Data set [3] addresses Dual specificity mitogen-activated protein kinase kinase 2 (Homo sapiens) (UniProt P36507). In words: Inhibition of human MEK2 in human HPAF-II cells assessed as decrease of p42/44 MAPK phosphorylation in presence of U0126 at 10 uM measured after 5 hrs by Westren blot assay. In kind it is cell-based.
Data set [4] addresses T1, Dual specificity mitogen-activated protein kinase kinase 7 (Homo sapiens) (UniProt O14733).
T1 sequence (whole entry): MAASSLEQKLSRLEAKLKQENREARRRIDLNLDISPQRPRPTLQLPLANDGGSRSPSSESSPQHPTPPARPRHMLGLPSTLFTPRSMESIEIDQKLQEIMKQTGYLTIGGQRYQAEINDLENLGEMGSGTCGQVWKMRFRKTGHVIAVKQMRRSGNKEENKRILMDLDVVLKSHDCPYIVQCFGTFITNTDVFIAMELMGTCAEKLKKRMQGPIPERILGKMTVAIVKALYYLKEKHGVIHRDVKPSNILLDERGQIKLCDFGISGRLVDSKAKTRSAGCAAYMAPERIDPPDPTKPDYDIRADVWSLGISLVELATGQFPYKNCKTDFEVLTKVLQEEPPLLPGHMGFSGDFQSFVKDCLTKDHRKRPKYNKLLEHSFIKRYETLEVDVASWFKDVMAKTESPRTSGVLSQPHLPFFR
In words: Inhibition of human wild type full length MEK7 (M1 to R417 residues) expressed in mammalian expression system at 1 uM measured by Kinomescan assay.

The target in data set [5] is T1, Dual specificity mitogen-activated protein kinase kinase 7 (Homo sapiens). In words: Inhibition of human MEK7 in human HEK293T cells assessed as decrease of MEK7 expression in presence of anisomycin at 100 uM measured after 5 hrs by Western blot assay. In kind it is cell-based. The essentials:
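HEK293T cells pretreated with anisomycin (3 μg/mL) for 45 min, then exposed to inhibitor (100 μM) for 5 h. MEK7 levels were read by Western blot with HSP90 as loading control. Blots are representative of at least three biological replicates.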

In a further data set the target is Cytochrome P450 2C19 (Homo sapiens, UniProt P33261). In words: Inhibition of CYP2C19 (unknown origin). In kind it is ADME.
Data set [6] addresses T2, Dual specificity mitogen-activated protein kinase kinase 6 (Homo sapiens) (UniProt P52564).
T2 sequence (whole entry): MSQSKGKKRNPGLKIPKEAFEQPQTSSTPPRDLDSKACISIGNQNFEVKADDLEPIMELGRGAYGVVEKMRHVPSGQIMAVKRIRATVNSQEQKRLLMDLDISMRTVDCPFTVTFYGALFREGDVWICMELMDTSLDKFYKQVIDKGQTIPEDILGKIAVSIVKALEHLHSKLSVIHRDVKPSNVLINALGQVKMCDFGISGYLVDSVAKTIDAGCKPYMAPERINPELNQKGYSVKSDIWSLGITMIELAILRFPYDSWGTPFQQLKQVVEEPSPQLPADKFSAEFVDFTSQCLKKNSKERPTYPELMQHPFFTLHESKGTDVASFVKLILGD
In words: Inhibition of human wild type partial length MEK6 (K36 to D344 residues) expressed in bacterial expression system at 1 uM measured by Kinomescan assay.

The target of data set [7] is T3, Dual specificity mitogen-activated protein kinase kinase 3 (Homo sapiens) (UniProt P46734).
T3 sequence (whole entry): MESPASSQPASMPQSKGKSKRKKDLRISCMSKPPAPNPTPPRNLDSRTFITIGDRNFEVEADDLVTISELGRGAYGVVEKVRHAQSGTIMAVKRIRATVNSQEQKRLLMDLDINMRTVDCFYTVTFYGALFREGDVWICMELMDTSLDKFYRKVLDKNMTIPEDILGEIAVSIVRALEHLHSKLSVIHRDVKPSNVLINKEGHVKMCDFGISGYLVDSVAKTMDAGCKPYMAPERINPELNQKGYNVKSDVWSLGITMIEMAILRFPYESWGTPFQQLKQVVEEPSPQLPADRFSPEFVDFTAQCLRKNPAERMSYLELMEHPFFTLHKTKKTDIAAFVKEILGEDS
In words: Inhibition of human MEK3 in human HEK293T cells assessed as inhibition of anisomycin-induced p38 MAPK phosphorylation at 100 uM measured after 5 hrs by Western blot assay. In kind it is cell-based. The method in brief:
as §2

In data set [8] the target is Dual specificity mitogen-activated protein kinase kinase 2 (Homo sapiens) (UniProt P36507). In words: Inhibition of human MEK2 in human MIA PaCa-2 cells assessed as decrease of p42/44 MAPK phosphorylation in presence of U0126 at 10 uM measured after 5 hrs by Westren blot assay. Type of data set: cell-based. The method in brief: as §1
For a further data set, the target named is Cytochrome P450 2D6 (Homo sapiens, UniProt P10635). The data set is described as follows: Inhibition of CYP2D6 (unknown origin). In kind it is ADME.

Activity calls are given as the source filed them. The rule behind the calls is not given here.

Dual specificity mitogen-activated protein kinase kinase 2 (Homo sapiens), sequence (P36507 whole entry): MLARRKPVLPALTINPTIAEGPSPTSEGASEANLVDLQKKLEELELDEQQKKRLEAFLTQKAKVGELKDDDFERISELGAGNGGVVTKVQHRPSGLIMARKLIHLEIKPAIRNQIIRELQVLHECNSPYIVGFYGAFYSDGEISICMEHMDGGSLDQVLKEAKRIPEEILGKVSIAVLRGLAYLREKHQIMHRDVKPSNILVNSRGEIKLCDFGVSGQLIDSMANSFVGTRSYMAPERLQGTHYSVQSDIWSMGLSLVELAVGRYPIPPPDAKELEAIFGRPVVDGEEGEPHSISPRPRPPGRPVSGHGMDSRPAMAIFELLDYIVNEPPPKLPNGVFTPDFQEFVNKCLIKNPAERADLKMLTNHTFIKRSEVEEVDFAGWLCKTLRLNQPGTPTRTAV
Cytochrome P450 2D6, sequence (P10635 whole entry): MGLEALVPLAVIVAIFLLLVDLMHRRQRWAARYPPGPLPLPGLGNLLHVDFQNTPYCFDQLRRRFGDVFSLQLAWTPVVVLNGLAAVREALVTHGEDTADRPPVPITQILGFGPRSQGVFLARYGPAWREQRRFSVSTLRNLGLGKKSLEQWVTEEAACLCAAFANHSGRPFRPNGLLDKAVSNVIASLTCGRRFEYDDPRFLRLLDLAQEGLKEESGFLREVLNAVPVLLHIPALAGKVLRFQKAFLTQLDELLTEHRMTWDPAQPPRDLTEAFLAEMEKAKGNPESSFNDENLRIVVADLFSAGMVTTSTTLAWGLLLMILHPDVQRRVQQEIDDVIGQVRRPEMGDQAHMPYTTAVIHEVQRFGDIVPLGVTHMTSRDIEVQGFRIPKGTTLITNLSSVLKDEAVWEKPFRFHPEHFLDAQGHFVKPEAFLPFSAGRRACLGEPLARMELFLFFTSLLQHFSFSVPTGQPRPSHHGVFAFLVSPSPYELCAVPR
Cytochrome P450 2C19, sequence (P33261 whole entry): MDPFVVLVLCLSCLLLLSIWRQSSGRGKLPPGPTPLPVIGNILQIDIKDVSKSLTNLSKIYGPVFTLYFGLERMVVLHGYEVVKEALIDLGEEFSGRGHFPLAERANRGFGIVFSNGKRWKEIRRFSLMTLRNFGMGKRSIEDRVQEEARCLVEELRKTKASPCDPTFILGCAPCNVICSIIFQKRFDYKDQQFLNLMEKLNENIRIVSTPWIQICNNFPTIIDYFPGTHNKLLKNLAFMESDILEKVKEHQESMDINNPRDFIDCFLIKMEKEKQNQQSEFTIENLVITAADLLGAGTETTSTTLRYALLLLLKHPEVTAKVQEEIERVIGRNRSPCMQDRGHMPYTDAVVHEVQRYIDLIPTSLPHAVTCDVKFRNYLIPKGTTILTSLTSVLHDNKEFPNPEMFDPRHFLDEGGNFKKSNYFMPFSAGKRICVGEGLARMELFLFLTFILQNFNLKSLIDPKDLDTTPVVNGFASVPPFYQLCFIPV
Dual specificity mitogen-activated protein kinase kinase 1 (Homo sapiens), sequence (Q02750 whole entry): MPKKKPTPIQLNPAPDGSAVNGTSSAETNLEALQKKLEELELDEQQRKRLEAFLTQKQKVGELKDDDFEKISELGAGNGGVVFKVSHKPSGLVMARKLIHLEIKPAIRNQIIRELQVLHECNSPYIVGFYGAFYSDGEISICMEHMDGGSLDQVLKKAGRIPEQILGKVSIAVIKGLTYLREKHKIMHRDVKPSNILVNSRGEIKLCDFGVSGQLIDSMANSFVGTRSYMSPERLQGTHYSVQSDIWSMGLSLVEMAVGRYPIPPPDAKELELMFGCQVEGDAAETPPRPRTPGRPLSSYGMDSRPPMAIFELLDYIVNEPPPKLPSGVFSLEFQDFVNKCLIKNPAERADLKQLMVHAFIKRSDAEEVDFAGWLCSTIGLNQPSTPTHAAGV
Cytochrome P450 3A5, sequence (P20815 whole entry): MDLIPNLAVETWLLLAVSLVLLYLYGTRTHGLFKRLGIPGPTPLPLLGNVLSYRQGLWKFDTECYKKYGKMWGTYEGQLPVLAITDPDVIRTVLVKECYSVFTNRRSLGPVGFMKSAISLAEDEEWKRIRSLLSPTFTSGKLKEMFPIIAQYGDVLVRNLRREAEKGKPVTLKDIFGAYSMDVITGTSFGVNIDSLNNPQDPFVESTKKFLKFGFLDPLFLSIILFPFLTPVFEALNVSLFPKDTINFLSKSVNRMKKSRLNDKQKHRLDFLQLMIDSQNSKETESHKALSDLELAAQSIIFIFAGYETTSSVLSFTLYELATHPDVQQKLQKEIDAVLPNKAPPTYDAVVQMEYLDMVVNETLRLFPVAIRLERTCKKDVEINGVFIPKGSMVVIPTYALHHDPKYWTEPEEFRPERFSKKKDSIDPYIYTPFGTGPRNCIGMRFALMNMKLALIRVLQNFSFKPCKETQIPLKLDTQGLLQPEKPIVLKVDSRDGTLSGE

For `NS(=O)(=O)c1ccc(-c2n[nH]c3cc(F)ccc23)cc1`, the “inhibition (INH)” value on Cytochrome P450 3A5 is “Not Active”; against Cytochrome P450 2C19 it was “Active”; at Cytochrome P450 2D6, “Not Active”. The inhibition entry in data set [1], in [2], in data set [3] and in [8] was “Active” throughout. Moreover, the outcome with HPAF-II was Active. The values for the inhibition in data set [4] and in data set [6] were 58% and 12%, respectively. Also, the inhibition entry in data set [5] and in data set [7] was “inactive” throughout.

With `NC(=O)c1ccc(NS(=O)(=O)c2cccc(-c3n[nH]c4cc(F)ccc34)c2)cc1`, the “inhibition (INH)” value against Cytochrome P450 3A5 is recorded as “Not Active”; at Cytochrome P450 2C19, “Active”; on Cytochrome P450 2D6, “Active”. The inhibition result in data set [1], in data set [2], in data set [3] and in data set [8] was “Active” in each case. Also, the outcome with HPAF-II was Active. In addition, the results for the inhibition in data set [4] and in [6] were 74% and 48%, respectively. The inhibition entry in data set [5] and in data set [7] was “inactive” throughout.

Broadly, the inhibition is the change of the read-out against control, counted positive when it falls.

Values taken from ChEMBL document CHEMBL4837264, “Rational Design, Optimization, and Biological Evaluation of Novel MEK4 Inhibitors against Pancreatic Adenocarcinoma” (ACS Med Chem Lett, 2021).
